From article PMC12416921 (RSC Medicinal Chemistry, 2025)
Where two headings read alike, the source gives them in different places.

Tested on: A549 human cancer cell line
Assay: A549 differential cytotoxicity
Type: cell-based
Settings: for HCR (hypoxia cytotoxicity ratio): A549, oxic vs anoxic IC50, 4 h incubation then 48 h oxic exposure; for IC50: Homo sapiens
Summary of the method: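 A549 cells plated at 6000/well in MEM-alpha with 10% FBS and 0.02 mM 2′-deoxycytidine, attached 2 h. Anoxic arm in a Coy chamber with preconditioned medium and degassed plates; normoxic arm at 95% air/5% CO2. Final 50 μg mL−1 to 5 pg mL−1, duplicate wells. 4 h exposure, then 48 h aerobic without media change.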

[1] = A549, read-out: IC50 [anoxic] (μM) ± SEM
[2] = A549, read-out: IC50 [oxic] (μM) ± SEM

| Compound | HCR (hypoxia cytotoxicity ratio) | IC50 [1] [µM] | IC50 [2] [µM] |
| --- | --- | --- | --- |
| COc1cc(C2=CCCCc3c2ccc(OC)c3OCc2cnc([N+](=O)[O-])n2C)cc(OC)c1OC [KGP293 (21), 5-(((3-Methoxy-9-(3,4,5-trimethoxyphenyl)-6,7-dihydro-5H-benzo[7]annulen-4-yl)oxy)methyl)-1-methyl-2-nitro-1H-imidazole] | 9.0 | 0.04 ± 0.005 | 0.36 ± 0.02 |
| COc1cc(C2=CCCCc3c2ccc(OC)c3OC(C)c2ccc([N+](=O)[O-])s2)cc(OC)c1OC (stereo not drawn) [KGP304 (20), 2-(1-((3-Methoxy-9-(3,4,5-trimethoxyphenyl)-6,7-dihydro-5H-benzo[7]annulen-4-yl)oxy)ethyl)-5-nitrothiophene] | 6.0 | 0.38 ± 0.12 | 2.27 ± 1.01 |
| COc1cc(C2=CCCc3c2ccc(OC)c3OC(C)(C)c2ccc([N+](=O)[O-])s2)cc(OC)c1OC [KGP66 (14), 2-(2-((2-Methoxy-5-(3,4,5-trimethoxyphenyl)-7,8-dihydronaphthalen-1-yl)oxy)propan-2-yl)-5-nitrothiophene] | 2.6 | 0.05 ± 0.01 | 0.13 ± 0.06 |
| COc1ccc2c(C(=O)c3cc(OC)c(OC)c(OC)c3)c(-c3ccc(OC)c(OC(C)c4ccc([N+](=O)[O-])s4)c3)[nH]c2c1 (stereo not drawn) [KGP343 (24), (6-Methoxy-2-(4-methoxy-3-(1-(5-nitrothiophen-2-yl)ethoxy)phenyl)-1H-indol-3-yl)(3,4,5-trimethoxyphenyl)methanone] | 33.8 | 0.12 ± 0.06 | 4.06 ± 1.89 |
| COc1cc(C2=CCCc3c2ccc(OC)c3OCc2ccc([N+](=O)[O-])s2)cc(OC)c1OC [KGP24 (12), 2-(((2-Methoxy-5-(3,4,5-trimethoxyphenyl)-7,8-dihydronaphthalen-1-yl)oxy)methyl)-5-nitrothiophene] | 1.0 | 0.48 ± 0.04 | 0.46 ± 0.05 |
| COc1cc(C2=CCCc3c2ccc(OC)c3OC(C)c2ccc([N+](=O)[O-])s2)cc(OC)c1OC (stereo not drawn) [KGP25 (13), 2-(1-((2-Methoxy-5-(3,4,5-trimethoxyphenyl)-7,8-dihydronaphthalen-1-yl)oxy)ethyl)-5-nitrothiophene] | 11.0 | 0.25 ± 0.08 | 2.74 ± 1.13 |
| COc1cc(C2=CCCc3c2ccc(OC)c3OCc2cnc([N+](=O)[O-])n2C)cc(OC)c1OC [KGP105 (15), 5-(((2-Methoxy-5-(3,4,5-trimethoxyphenyl)-7,8-dihydronaphthalen-1-yl)oxy)methyl)-1-methyl-2-nitro-1H-imidazole] | 6.2 | 0.04 ± 0.003 | 0.25 ± 0.02 |
| COc1ccc2c(C(=O)c3cc(OC)c(OC)c(OC)c3)c(-c3ccc(OC)c(OCc4ccc([N+](=O)[O-])s4)c3)[nH]c2c1 [KGP311 (23), (6-Methoxy-2-(4-methoxy-3-((5-nitrothiophen-2-yl)methoxy)phenyl)-1H-indol-3-yl)(3,4,5-trimethoxyphenyl)methanone] | 79.7 | 0.07 ± 0.04 | 5.58 ± 3.59 |
| COc1cc(C2=CCCCc3c2ccc(OC)c3OCc2ccc([N+](=O)[O-])s2)cc(OC)c1OC [KGP305 (19), 2-(((3-Methoxy-9-(3,4,5-trimethoxyphenyl)-6,7-dihydro-5H-benzo[7]annulen-4-yl)oxy)methyl)-5-nitrothiophene] | 0.2 | 0.22 ± 0.09 | 0.05 ± 0.005 |
| COc1cc(C2=CCCCc3c2ccc(OC)c3OC(C)c2cnc([N+](=O)[O-])n2C)cc(OC)c1OC (stereo not drawn) [KGP292 (22), 5-(1-((3-Methoxy-9-(3,4,5-trimethoxyphenyl)-6,7-dihydro-5H-benzo[7]annulen-4-yl)oxy)ethyl)-1-methyl-2-nitro-1H-imidazole] | 4.8 | 0.14 ± 0.04 | 0.67 ± 0.13 |
| COc1ccc2c(C(=O)c3cc(OC)c(OC)c(OC)c3)c(-c3ccc(OC)c(OC(C)(C)c4ccc([N+](=O)[O-])s4)c3)[nH]c2c1 [KGP354 (25), (6-Methoxy-2-(4-methoxy-3-((2-(5-nitrothiophen-2-yl)propan-2-yl)oxy)phenyl)-1H-indol-3-yl)(3,4,5-trimethoxyphenyl)methanone] | 79 | 0.07 ± 0.02 | 5.53 ± 2.22 |
| COc1cc(C2=CCCc3c2ccc(OC)c3OC(C)c2cnc([N+](=O)[O-])n2C)cc(OC)c1OC (stereo not drawn) [KGP291 (16), 5-(1-((2-Methoxy-5-(3,4,5-trimethoxyphenyl)-7,8-dihydronaphthalen-1-yl)oxy)ethyl)-1-methyl-2-nitro-1H-imidazole] | 7.6 | 0.05 ± 0.004 | 0.38 ± 0.03 |
| Nc1n[n+]([O-])c2ccccc2[n+]1[O-] [TPZ (1), tirapazamine, reference compound] | 8.9 | 7.1 | 63.5 |
